For orientation: T/C means the ratio of treated to control.

The text below walks through data of ChEMBL document CHEMBL1121685, “Development of new mitomycin C and porfiromycin analogues” (J Med Chem, 1981).

The species named for data set [1] is Mus musculus. Briefly: Degree of leukopenia produced by compound is assessed form Percent change in white cells on days 5. The data set is classed as functional. In short, it runs like this:
(§1)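 BDG₁ male mice received a single ip dose on day 0. The dose series topped out at the LD₅₀ level, or at twice the optimal dose for some agents. Total white blood cell count was taken on days 3, 5 and 7 and expressed as % change from untreated controls. Significance was set at p ≤ 0.05 or p ≤ 0.01.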

For data set [2], the species on record is Mus musculus. Briefly: Half-wave potential produced by the compound at their optimal dose. Type of data set: functional. The arrangement: unit not given here.
For data set [3], the system named is Mus musculus. Description: Effect of compound on total white blood cell count in BDG1 male mice, after intraperitoneal administration at a dose of 25.6 mg/kg on day 5. Type of data set: functional. A digest of the protocol: (§2)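 Single ip dose given on day 0 to BDG1 male mice over a descending dose series. Total white blood cell count is expressed as % change from untreated control on days 3, 5 and 7. Significance is flagged at p ≤ 0.05 and p ≤ 0.01.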

The subject of data set [4] is Mus musculus. Description: Effect of compound on total white blood cell count in BDG1 male mice, after intraperitoneal administration at a dose of 25.6 mg/kg on day 7. The data set is classed as functional. A digest of the protocol:
as §2

Data set [5] concerns Mus musculus. Description: Effect of compound on total white blood cell count in BDG1 male mice, after intraperitoneal administration at a dose of 25.6 mg/kg on day 3. Type of data set: functional. A digest of the protocol:
as §2

For data set [6], the system named is Mus musculus. Briefly: Effect of compound on total white blood cell count in BDG1 male mice, after intraperitoneal administration at a dose of 51.2 mg/kg on day 3 (highest dose was twice the optimal dose). The data set is classed as functional. A digest of the protocol: (§3)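 Single ip dose given on day 0 to BDG₁ male mice. Total white blood cell count measured on days 3, 5 and 7, expressed as % change from control. Highest dose was at the LD₅₀, or at twice the optimal dose where so footnoted. Significance reported at p ≤ 0.05 and p ≤ 0.01. D marks death of one or more mice.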

The subject of data set [7] is Mus musculus. Description: Effect of compound on total white blood cell count in BDG1 male mice, after intraperitoneal administration at a dose of 51.2 mg/kg on day 5 (highest dose was twice the optimal dose). Type of data set: functional. In short, it runs like this: as §3
Data set [8] has as its system Mus musculus. Briefly: Minimum effective dose that show activity against P-388 murine leukemia cells in CDF1 female mice, after intraperitoneal administration (optimal dose is 25.6 mg/kg). Type of data set: functional. To be noted: P388, ip, read-out: MED. A digest of the protocol:
(§4)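 10⁶ P-388 ascites cells implanted ip in CDF₁ female mice. Six mice per dose, 10 saline-injected controls, and a concurrent mitomycin C reference group. %T/C = median survival time of treated/control × 100. MED is the lowest dose giving %T/C > 125. Therapeutic ratio = optimal dose/MED.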

Data set [9] has as its system Mus musculus. Briefly: Number of tumored survivors, 45 days after administration of compound at a dose of 16 mg/kg/day in mice. The data set is classed as functional.
In data set [10] the test system is Mus musculus. Description: Activity of compound dose of 16 mg/kg/day against Murine B-16 Melanocarcinoma in mice. Type of data set: functional.
The subject of data set [11] is Mus musculus. Description: Activity of compound dose of 4 mg/kg/day against Murine B-16 Melanocarcinoma in mice. The data set is classed as functional.
The subject of data set [12] is Mus musculus. Briefly: Activity of compound dose of 8 mg/kg/day against Murine B-16 Melanocarcinoma in mice. Type of data set: functional.
For data set [13], the system named is Mus musculus. Description: Antitumor activity against P-388 murine leukemia cells in CDF1 female mice after intraperitoneal administration at the specified optimal dose of 25.6 mg/kg. The data set is classed as functional.
The subject of data set [14] is Mus musculus. Briefly: Activity of compound dose of 0.5 mg/kg/day against Murine B-16 Melanocarcinoma in mice. Type of data set: functional.
For data set [15], the system named is Mus musculus. Description: Activity of compound dose of 1 mg/kg/day against Murine B-16 Melanocarcinoma in mice. Type of data set: functional.
The subject of data set [16] is Mus musculus. Description: Number of cured survivors, 45 days after administration of compound at a dose of 16 mg/kg/day in mice. Type of data set: functional.
Data set [17] concerns Mus musculus. Briefly: Number of cured survivors, 45 days after administration of compound at a dose of 4 mg/kg/day in mice. The data set is classed as functional.
Data set [18] concerns Mus musculus. Description: Activity of compound dose of 2 mg/kg/day against Murine B-16 Melanocarcinoma in mice. The data set is classed as functional.
Data set [19] is described as follows: Therapeutic ratio is expressed as ratio of optimal dose and minimum effective dose. Type of data set: ADME. To be noted: mouse; read-out: TR. A digest of the protocol: as §4
The subject of data set [20] is Mus musculus. Briefly: Effect of compound on total white blood cell count in BDG1 male mice, after intraperitoneal administration at a dose of 12.57 mg/kg on day 5. Type of data set: functional. In short, it runs like this: as §1
The test system of data set [21] is Mus musculus. Description: Effect of compound on total white blood cell count in BDG1 male mice, after intraperitoneal administration at a dose of 12.57 mg/kg on day 7. The data set is classed as functional. In short, it runs like this:
as §1

Data set [22] relates to Mus musculus. Briefly: Effect of compound on total white blood cell count in BDG1 male mice, after intraperitoneal administration at a dose of 12.57 mg/kg on day 3. The data set is classed as functional. In short, it runs like this: as §1
Data set [23] deals with Mus musculus. Description: Effect of compound on total white blood cell count in BDG1 male mice, after intraperitoneal administration at a dose of 17 mg/kg on day 3. The data set is classed as functional. A digest of the protocol:
as §2

For data set [24], the system named is Mus musculus. Description: Effect of compound on total white blood cell count in BDG1 male mice, after intraperitoneal administration at a dose of 17 mg/kg on day 5. Type of data set: functional. A digest of the protocol:
as §2

The test system of data set [25] is Mus musculus. Description: Effect of compound on total white blood cell count in BDG1 male mice, after intraperitoneal administration at a dose of 17 mg/kg on day 7. The data set is classed as functional. In short, it runs like this: as §2
In data set [26] the test system is Mus musculus. Description: Effect of compound on total white blood cell count in BDG1 male mice, after intraperitoneal administration at a dose of 9.56 mg/kg on day 3. Type of data set: functional. A digest of the protocol: as §3
In data set [27] the test system is Mus musculus. Briefly: Effect of compound on total white blood cell count in BDG1 male mice, after intraperitoneal administration at a dose of 9.56 mg/kg on day 5. Type of data set: functional. A digest of the protocol:
as §3

For data set [28], the system named is Mus musculus. Briefly: Effect of compound on total white blood cell count in BDG1 male mice, after intraperitoneal administration at a dose of 9.56 mg/kg on day 7. Type of data set: functional. In short, it runs like this:
as §3

In data set [29] the test system is Mus musculus. Description: Minimum effective dose that show activity against P-388 murine leukemia cells in CDF1 female mice, after intraperitoneal administration (optimal dose is 12.8 mg/kg). The data set is classed as functional. To be noted: P388, ip, read-out: MED. In short, it runs like this: as §4
Data set [30] has as its system Mus musculus. Briefly: Antitumor activity against P-388 murine leukemia cells in CDF1 female mice after intraperitoneal administration at the specified optimal dose of 12.8 mg/kg. Type of data set: functional.

The structures appear in SMILES notation.

For the compound `C=C(C)CNC1=C(C)C(=O)C2=C(C1=O)[C@H](COC(N)=O)C1(OC)[C@@H]3N[C@@H]3CN21` (some centres not stated), the Change in data set [1] is on record as -59%; in data set [3] it was -68%; in [4], -34%; in data set [5], -60%; in [6], -60%; in data set [7], -25%. The E1/2 in data set [2] was -0.41. Moreover, the minimal effective dose in data set [8] came to 1.6 mg/kg. Also, the figures for the Survivors in [9], in data set [16] and in data set [17] were 1, 3 and 1, respectively. The T/C was determined as 226% in data set [10]; 160% in data set [11]; 186% in [12]; 245% in data set [13]; 122% in [14]; 131% in data set [15]. Further, the T/C in [18] was 146%. For the same compound, in [19], the selectivity ratio worked out at 16.

In the case of `C#CCNC1=C(C)C(=O)C2=C(C1=O)[C@H](COC(N)=O)C1(OC)[C@@H]3N[C@@H]3CN21` (some centres not stated), the Change in data set [20] is listed as -69%; in [21] it was -52%; in [22], -68%; in data set [23], -80%; in data set [24] it was -75%; in data set [25], -73%. The Change in [26] is -59%; in [27] it was -56%; in data set [28], -28%. For the same compound, the E1/2 in data set [2] is -0.41. In data set [29], the minimal effective dose came to 0.2 mg/kg. Also, the T/C in data set [30] is listed as 358%. In addition, the selectivity ratio in data set [19] turned out to be 64.
